ChEMBL document CHEMBL4513216, “Probing the Open Global Health Chemical Diversity Library for Multistage-Active Starting Points for Next-Generation Antimalarials” (ACS Infect Dis, 2020)

Experiment: Toxicity liver stage against HepG2, at 10uM
Type: cell-based
Parameters: test concentration 10 uM, cell line HepG2-A16-CD81EGFP
Details: human, HepG2-A16-CD81EGFP cells; read-out: INHIBITION
Summary of the method: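 Uninfected HepG2-A16-CD81EGFP cells, 3 × 10^3 per well, 1536-well, plated on prespotted compound at 10 μM final, parasite-free screening media added to match infected plates; puromycin 10 μM positive, DMSO 0.5% negative; run in parallel with 48 h PbLuc assay at 37 °C, 5% CO2; viability by CellTiter-Glo luminescence, normalized to controls.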

**Q.** With COC(=O)[C@@H]1CCCN1C(=O)c1cn(CCCc2ccccc2)nn1 as the compound, how does the cytotoxicity at 10 µM read?
**A.** Its cytotoxicity at 10 µM is 3.15%.

**Q.** For O=C1OCCN1Cc1cc(C(F)(F)F)ccc1F, which cytotoxicity at 10 µM is on record?
**A.** Its cytotoxicity at 10 µM is -5.52%.

**Q.** For O=C(Nc1ccccc1F)C1=NN(c2ccccc2)C(=O)CN1, which cytotoxicity at 10 µM is on record?
**A.** The cytotoxicity at 10 µM was -13.2%.

**Q.** For COc1ccc(CNCc2ccnc(N3CCOCC3)c2)cc1OC, which cytotoxicity at 10 µM is on record?
**A.** The cytotoxicity at 10 µM was 1.64%.

**Q.** With COCC(=O)N1CC[C@@H](O)[C@@H]1Cc1ccccc1 as the compound, how does the cytotoxicity at 10 µM read?
**A.** Its cytotoxicity at 10 µM is -1.26%.

**Q.** For COC(=O)CCNC(=O)c1ccc(NC(=O)N(C)CC(C)(C)C)cc1, which cytotoxicity at 10 µM is on record?
**A.** Its cytotoxicity at 10 µM is 8.01%.

**Q.** With CCOC[C@@]12CCC[C@@H]1CN(C(=O)COc1ccccc1OC)C2 as the compound, how does the cytotoxicity at 10 µM read?
**A.** The cytotoxicity at 10 µM was -106%.

**Q.** With CC(=O)N1CCC(n2nccc2-c2cnc(N(C)CCO)nc2)CC1 as the compound, how does the cytotoxicity at 10 µM read?
**A.** The cytotoxicity at 10 µM was 5.47%.

**Q.** With CNC(=O)c1cc2c(nc1NCC(C)C)CCN(CCOC)CC2 as the compound, how does the cytotoxicity at 10 µM read?
**A.** Its cytotoxicity at 10 µM is -147%.

**Q.** For CC(c1cccnc1)N(C)Cc1cc(O)c2cc(F)ccc2n1 (stereo unspecified), which cytotoxicity at 10 µM is on record?
**A.** Its cytotoxicity at 10 µM is 10.8%.

**Q.** Which cytotoxicity at 10 µM does the source give for CN(C)C(=O)CN1CCC2(CC1)C[C@@H](O)[C@H](c1ccccc1)NC2=O here?
**A.** The cytotoxicity at 10 µM was -22.4%.

**Q.** Which cytotoxicity at 10 µM does the source give for COCCn1ccnc1C1CCCN(C(=O)c2ccccc2C#N)C1 (stereo unspecified) here?
**A.** Its cytotoxicity at 10 µM is -0.675%.

**Q.** Which cytotoxicity at 10 µM does the source give for CC(=O)c1cccc(NC(=O)Cn2cnc(-c3cccs3)cc2=O)c1 here?
**A.** Its cytotoxicity at 10 µM is -4.44%.

**Q.** Which cytotoxicity at 10 µM does the source give for CC(C)c1cc(N2CCN(c3ccc(O)cc3)CC2)n2nccc2n1 here?
**A.** Its cytotoxicity at 10 µM is -5.76%.

**Q.** For CC(NC(=O)NCCCc1n[nH]c(N)c1C#N)c1ccc(Cl)cc1 (stereo unspecified), which cytotoxicity at 10 µM is on record?
**A.** The cytotoxicity at 10 µM was -12.5%.

**Q.** With CCCc1nc(CN(CC)C(=O)c2ccc3ncsc3c2)no1 as the compound, how does the cytotoxicity at 10 µM read?
**A.** The cytotoxicity at 10 µM was 9.65%.

**Q.** Which cytotoxicity at 10 µM does the source give for CN(C)S(=O)(=O)N1CC[C@]2(C[C@@H](Oc3cccnc3)CO2)C1 here?
**A.** The cytotoxicity at 10 µM was -76.3%.

**Q.** For COc1ccc2[nH]cc(-c3ccnc(N4CCC(C)CC4)n3)c2c1, which cytotoxicity at 10 µM is on record?
**A.** Its cytotoxicity at 10 µM is -7.3%.

**Q.** For COc1ccc(CN2C[C@H]3CCC[C@@H](CN(C)C4CC4)[C@H]3C2)cn1, which cytotoxicity at 10 µM is on record?
**A.** Its cytotoxicity at 10 µM is 4.56%.

**Q.** For OCc1cc2ccccc2nc1NCC1(O)CCC1, which cytotoxicity at 10 µM is on record?
**A.** Its cytotoxicity at 10 µM is -46.9%.

**Q.** With Cn1nc(CN2CCCCC2)c2c1CN(C(=O)c1ccoc1)C2 as the compound, how does the cytotoxicity at 10 µM read?
**A.** Its cytotoxicity at 10 µM is 2.83%.

**Q.** With Cc1nn(C)c(N(C)C)c1CNCc1ccnc(N2CCOCC2)c1 as the compound, how does the cytotoxicity at 10 µM read?
**A.** Its cytotoxicity at 10 µM is -13%.

**Q.** With CCN(C)c1cc(CNC(=O)CNC(=O)CC2CCCCC2)ccn1 as the compound, how does the cytotoxicity at 10 µM read?
**A.** Its cytotoxicity at 10 µM is 2.34%.

**Q.** With Cc1nc(C2CCCN2C(=O)c2ccc(F)cc2)ncc1C(N)=O (stereo unspecified) as the compound, how does the cytotoxicity at 10 µM read?
**A.** Its cytotoxicity at 10 µM is -7.62%.

**Q.** For Cc1cccnc1NC(=O)N(CCO)Cc1ccsc1, which cytotoxicity at 10 µM is on record?
**A.** Its cytotoxicity at 10 µM is -11.3%.

**Q.** For COc1cc(Cl)cc(C(=O)N2CCC3(CCCNC3)C2)c1 (stereo unspecified), which cytotoxicity at 10 µM is on record?
**A.** The cytotoxicity at 10 µM was -7%.

**Q.** Which cytotoxicity at 10 µM does the source give for CC(=O)N1CCN(Cc2c(C)ccc3ccccc23)CC(O)C1 (stereo unspecified) here?
**A.** The cytotoxicity at 10 µM was 11.8%.

**Q.** With Cn1c(=O)c2c(n3ncnc13)NC(=O)CC2c1cccc(F)c1 (stereo unspecified) as the compound, how does the cytotoxicity at 10 µM read?
**A.** Its cytotoxicity at 10 µM is 2.05%.

**Q.** With O=C(O)[C@@H]1CN(C2CCCC2)C[C@H]1C1CC1 as the compound, how does the cytotoxicity at 10 µM read?
**A.** The cytotoxicity at 10 µM was -147%.

**Q.** Which cytotoxicity at 10 µM does the source give for Cc1nc(C(=O)N2CCc3[nH]nc(Nc4ccccc4)c3C2)co1 here?
**A.** Its cytotoxicity at 10 µM is 6.11%.

**Q.** With c1ccc2c(c1)CCC21CN(CCc2ccncc2)CCO1 (stereo unspecified) as the compound, how does the cytotoxicity at 10 µM read?
**A.** Its cytotoxicity at 10 µM is -0.934%.

**Q.** Which cytotoxicity at 10 µM does the source give for Cc1nc(NC2CC2)c2c(n1)c(C)nn2C here?
**A.** Its cytotoxicity at 10 µM is -3.79%.

**Q.** Which cytotoxicity at 10 µM does the source give for CCc1nnc2n1CC(CNc1cnc3ccccc3n1)CC2 (stereo unspecified) here?
**A.** The cytotoxicity at 10 µM was -37.4%.

**Q.** With COc1cc(C2SCC(=O)Nc3[nH]ncc32)c(OC)c2c1OCO2 (stereo unspecified) as the compound, how does the cytotoxicity at 10 µM read?
**A.** The cytotoxicity at 10 µM was 6.63%.

**Q.** With CC(C)c1cc(NCC2(N3CCOCC3)CCCCC2)ncn1 as the compound, how does the cytotoxicity at 10 µM read?
**A.** The cytotoxicity at 10 µM was -12.8%.

**Q.** With Cc1csc(C(Cc2ccsc2)NC(=O)C2CCN(S(C)(=O)=O)CC2)n1 (stereo unspecified) as the compound, how does the cytotoxicity at 10 µM read?
**A.** Its cytotoxicity at 10 µM is -18%.

**Q.** Which cytotoxicity at 10 µM does the source give for Cc1nc2ccccc2n1Cc1cc(C(=O)N(C)C2CCOC2)n[nH]1 (stereo unspecified) here?
**A.** The cytotoxicity at 10 µM was 4.91%.

**Q.** Which cytotoxicity at 10 µM does the source give for CNC(=O)C1CCCCN1C(=O)Cc1csc(-c2ccc(C)o2)n1 (stereo unspecified) here?
**A.** Its cytotoxicity at 10 µM is 8.61%.

**Q.** Which cytotoxicity at 10 µM does the source give for CS(=O)(=O)N1CCCC1Cn1cccn1 (stereo unspecified) here?
**A.** The cytotoxicity at 10 µM was -10.2%.

**Q.** For Cc1nccn1C1CCCN(C(=O)c2ccc3c(c2)nnn3C)C1 (stereo unspecified), which cytotoxicity at 10 µM is on record?
**A.** The cytotoxicity at 10 µM was -7.89%.

**Q.** For NC(=O)CN1CCC(C(=O)NCCn2cc(Cl)cn2)CC1, which cytotoxicity at 10 µM is on record?
**A.** The cytotoxicity at 10 µM was -45.6%.

**Q.** With CS(=O)(=O)N1C[C@H]2CCC[C@@]2(COc2ccccn2)C1 as the compound, how does the cytotoxicity at 10 µM read?
**A.** The cytotoxicity at 10 µM was 1.13%.

**Q.** Which cytotoxicity at 10 µM does the source give for Cc1ccc(Oc2ncccc2CNC(=O)NC2CCCCC2)cn1 here?
**A.** The cytotoxicity at 10 µM was -3.01%.

**Q.** Which cytotoxicity at 10 µM does the source give for CN1C(=O)CC(C(=O)O)C12CCN(Cc1ccc(Cl)cc1F)CC2 (stereo unspecified) here?
**A.** Its cytotoxicity at 10 µM is -7.82%.

**Q.** Which cytotoxicity at 10 µM does the source give for CCC(C)N(Cc1cccnc1)C(=O)c1ncccc1O (stereo unspecified) here?
**A.** The cytotoxicity at 10 µM was 14.9%.

**Q.** With Cc1cc(C2CCNCC2)nc(-c2ccsc2)n1 as the compound, how does the cytotoxicity at 10 µM read?
**A.** Its cytotoxicity at 10 µM is -1.97%.

**Q.** With CC(=O)N(C)c1nc(CN2CCCC2c2cnn(C)c2)cs1 (stereo unspecified) as the compound, how does the cytotoxicity at 10 µM read?
**A.** Its cytotoxicity at 10 µM is -16.1%.

**Q.** Which cytotoxicity at 10 µM does the source give for COc1nc2ccccc2cc1C1CC(=O)Nc2n[nH]c(C3CCC3)c21 (stereo unspecified) here?
**A.** The cytotoxicity at 10 µM was -13.5%.

**Q.** Which cytotoxicity at 10 µM does the source give for Nc1cnc(-c2cccc3c2CCNC3)cn1 here?
**A.** Its cytotoxicity at 10 µM is -12%.

**Q.** With CCn1cc(CN2CCCN(C(=O)C3(C)CCOCC3)CC2)cn1 as the compound, how does the cytotoxicity at 10 µM read?
**A.** Its cytotoxicity at 10 µM is -45.4%.

**Q.** With Cc1cn[nH]c1C1CCCCN1C(=O)CCN1CCCCCC1 (stereo unspecified) as the compound, how does the cytotoxicity at 10 µM read?
**A.** Its cytotoxicity at 10 µM is 5.7%.

**Q.** With O=C1CC2(CCN(Cc3ccsc3)C2)CN1c1ccc2c(c1)OCO2 (stereo unspecified) as the compound, how does the cytotoxicity at 10 µM read?
**A.** The cytotoxicity at 10 µM was -75%.

**Q.** For FC(F)(F)C1CCc2nnc(CNCc3ccsc3)n2C1 (stereo unspecified), which cytotoxicity at 10 µM is on record?
**A.** Its cytotoxicity at 10 µM is 0.847%.

**Q.** With O=C(c1cc(-c2ccco2)nc2c(Cl)cccc12)N1C[C@H]2CNC[C@H]2C1 as the compound, how does the cytotoxicity at 10 µM read?
**A.** Its cytotoxicity at 10 µM is -4.23%.

**Q.** Which cytotoxicity at 10 µM does the source give for CCn1nc(C)c2nnn(CC(=O)Nc3ccccc3)c(=O)c21 here?
**A.** The cytotoxicity at 10 µM was 9.02%.

**Q.** For CCc1cnc(C)nc1NCCC(=O)N1CCC(C)CC1, which cytotoxicity at 10 µM is on record?
**A.** The cytotoxicity at 10 µM was -0.384%.
